Data set [1] deals with T1, Aryl hydrocarbon receptor (Homo sapiens, UniProt P35869).
T1 sequence (P35869 whole entry): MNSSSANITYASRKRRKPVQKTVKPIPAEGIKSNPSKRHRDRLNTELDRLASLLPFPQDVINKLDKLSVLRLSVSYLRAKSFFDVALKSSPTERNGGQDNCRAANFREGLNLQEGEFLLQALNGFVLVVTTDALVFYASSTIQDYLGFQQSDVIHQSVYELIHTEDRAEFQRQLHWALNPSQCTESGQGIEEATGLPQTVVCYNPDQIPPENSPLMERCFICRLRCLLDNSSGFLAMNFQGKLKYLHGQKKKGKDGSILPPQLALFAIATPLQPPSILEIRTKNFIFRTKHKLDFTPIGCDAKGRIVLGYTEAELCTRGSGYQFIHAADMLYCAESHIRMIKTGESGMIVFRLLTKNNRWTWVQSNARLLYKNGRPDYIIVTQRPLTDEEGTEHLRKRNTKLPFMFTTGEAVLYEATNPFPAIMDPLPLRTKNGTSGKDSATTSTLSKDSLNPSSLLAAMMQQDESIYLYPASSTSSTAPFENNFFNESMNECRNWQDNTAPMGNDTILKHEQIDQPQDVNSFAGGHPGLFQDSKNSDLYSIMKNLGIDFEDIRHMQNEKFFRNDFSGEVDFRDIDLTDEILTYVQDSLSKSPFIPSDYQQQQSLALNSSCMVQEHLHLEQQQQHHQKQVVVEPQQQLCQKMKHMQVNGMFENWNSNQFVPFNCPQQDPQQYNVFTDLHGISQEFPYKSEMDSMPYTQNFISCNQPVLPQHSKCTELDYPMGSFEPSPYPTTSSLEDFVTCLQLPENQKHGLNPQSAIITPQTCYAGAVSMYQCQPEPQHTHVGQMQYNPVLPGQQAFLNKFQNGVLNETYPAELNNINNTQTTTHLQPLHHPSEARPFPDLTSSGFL
Put plainly: Transactivation of AhR (unknown origin) assessed as upregulation of CYP1A2. The class given is ADME. In short, it runs like this:
(§1)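 Nuclear receptor reporter-gene induction assay, with reporters coupled to PXR, CAR or AhR. Compound was tested at 0.1–1, 3 and 8 μg/mL. Positive controls were rifampin for PXR, CITCO for CAR and 3-methylcholanthrene for AhR.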

Data set [2] concerns Mycobacterium tuberculosis. Put plainly: Antimycobacterial activity against Mycobacterium tuberculosis H37Rv grown on serum isolated from 10 mg/kg, po treated BALB/c mouse for 30 to 120 mins assessed as reduction in bacterial growth followed by bacterial addition incubated for 7 days by alamar blue reagent based serum inhibition titration assay. The class given is functional, organism-based. In short, it runs like this: (§2)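 Six-week-old female BALB/c mice (20 g) given one oral dose as suspension in 0.5% CMC in water; isoniazid 10 mg/kg as positive control, vehicle as negative. Serum collected at 30, 60 and 120 min, pooled from three mice per time point, 2-fold serially diluted. 10^4 CFU H37Rv added per well, 7 days at 37 °C. alamarBlue added for 16−18 h, fluorescence read at Ex544/Em590 and plotted against serum titration.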

Data set [3] is described as follows: Oral bioavailability in BALB/c mouse at 10 mg/kg administered for 30 to 120 mins followed by Mycobacterium tuberculosis H37Rv addition to compound treated serum incubated for 7 days by alamar blue reagent based serum inhibition titration assay. It counts as ADME, organism-based. As to conditions: in vivo. In outline: as §2
In general terms: The colour change of resazurin is a common sign of viable cells or microbes.

Data set [4] relates to Mycobacterium tuberculosis H37Rv. The data set can be described thus: Inhibition of MmpL3 in clinical isolates of drug sensitive Mycobacterium tuberculosis H37Rv after 7 to 14 days by alamar blue assay.
A short description of data set [5]: Mutagenicity in Salmonella typhimurium TA98 assessed as increase in ratio of revertant colonies in presence of S9 liver fraction relative to control. The class given is toxicity, subcellular. As to conditions: salmonella enterica subsp. enterica serovar typhimurium.
Data set [6] has as its target T2, Nuclear receptor subfamily 1 group I member 3 (Homo sapiens, UniProt Q14994).
T2 sequence (Q14994 whole entry): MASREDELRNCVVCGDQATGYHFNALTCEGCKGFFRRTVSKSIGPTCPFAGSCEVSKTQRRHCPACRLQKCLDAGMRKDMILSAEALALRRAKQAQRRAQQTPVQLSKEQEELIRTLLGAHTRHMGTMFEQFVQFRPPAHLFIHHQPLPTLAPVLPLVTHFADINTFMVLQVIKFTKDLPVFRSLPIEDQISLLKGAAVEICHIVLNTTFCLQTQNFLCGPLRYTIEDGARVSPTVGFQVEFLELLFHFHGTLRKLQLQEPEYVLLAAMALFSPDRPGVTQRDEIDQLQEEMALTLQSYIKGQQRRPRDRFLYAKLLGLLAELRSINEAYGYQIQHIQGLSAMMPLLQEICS
The data set can be described thus: Transactivation of CAR (unknown origin) assessed as upregulation of CYP2B6. The class given is ADME. In outline: as §1

The text below walks through data of ChEMBL document CHEMBL4477209, “Indole-2-carboxamide-based MmpL3 Inhibitors Show Exceptional Antitubercular Activity in an Animal Model of Tuberculosis Infection” (J Med Chem, 2016).

The structures appear in SMILES notation. ≈ marks a conversion by molar mass, not a printed value. Calls of active or inactive are those of the source. No cut-off for these calls is given here.

For `Cc1ccc2cc3c(ccc4ccccc43)c3c2c1CC3` [3-METHYLCHOLANTHRENE], the outcome in data set [1] was Active.
On to `NNC(=O)c1ccncc1` [ISONIAZID], for which, in data set [2], the result was Active. Besides, the Drug uptake entry in data set [3] is given as “Active”. The molecule further gave an MIC90 in data set [4] of 0.29 µM (≈ 0.0398 µg/mL).
Regarding `Nc1ccc2cc3ccccc3cc2c1` [2-AMINOANTHRACENE], the “fold change (FC)” value in data set [5] stood at 173.
`Clc1ccc(-c2nc3sccn3c2/C=N/OCc2ccc(Cl)c(Cl)c2)cc1`: the outcome in data set [6] was Active.
